One test has as its target T1, Histone deacetylase 8 (Homo sapiens, UniProt Q9BY41).
T1 sequence (Q9BY41 whole entry): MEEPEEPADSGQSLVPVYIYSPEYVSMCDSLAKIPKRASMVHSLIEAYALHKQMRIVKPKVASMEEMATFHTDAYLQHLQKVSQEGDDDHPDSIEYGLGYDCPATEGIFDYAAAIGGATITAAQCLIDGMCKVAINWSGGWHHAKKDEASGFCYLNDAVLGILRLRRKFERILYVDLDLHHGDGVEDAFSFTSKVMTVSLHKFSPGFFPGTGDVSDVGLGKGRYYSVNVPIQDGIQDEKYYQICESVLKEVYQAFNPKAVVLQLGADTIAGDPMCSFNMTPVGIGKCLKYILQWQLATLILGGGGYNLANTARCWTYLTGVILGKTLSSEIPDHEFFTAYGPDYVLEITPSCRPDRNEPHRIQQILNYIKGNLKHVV
The test can be described thus: Inhibition of full length human HDAC8 using FAM-labeled acetylated peptide as substrate by electrophoretic mobility shift assay. The procedure, abridged:
(§1)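 Full-length human HDAC isoform enzymatic assay by electrophoretic mobility shift, using a FAM-labelled acetylated peptide substrate. […] Values are the mean of duplicate experiments with 95% confidence intervals.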

A further test addresses T2, Histone deacetylase 11 (Homo sapiens, UniProt Q96DB2).
T2 sequence (Q96DB2 whole entry): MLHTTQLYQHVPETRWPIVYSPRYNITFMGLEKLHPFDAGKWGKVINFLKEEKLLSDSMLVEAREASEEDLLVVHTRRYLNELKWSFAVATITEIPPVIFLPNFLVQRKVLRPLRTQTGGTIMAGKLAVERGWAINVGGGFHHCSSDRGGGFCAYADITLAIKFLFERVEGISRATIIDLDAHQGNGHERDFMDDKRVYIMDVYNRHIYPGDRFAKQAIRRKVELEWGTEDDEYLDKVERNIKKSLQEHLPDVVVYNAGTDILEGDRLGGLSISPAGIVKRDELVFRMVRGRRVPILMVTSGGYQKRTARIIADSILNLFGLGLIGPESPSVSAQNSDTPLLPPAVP
Put plainly: Inhibition of full length human HDAC11 using FAM-labeled acetylated peptide as substrate by electrophoretic mobility shift assay. A digest of the protocol:
as §1

The target of test [1] is T3, Protein deacetylase HDAC6 (Homo sapiens, UniProt Q9UBN7).
T3 sequence (Q9UBN7 whole entry): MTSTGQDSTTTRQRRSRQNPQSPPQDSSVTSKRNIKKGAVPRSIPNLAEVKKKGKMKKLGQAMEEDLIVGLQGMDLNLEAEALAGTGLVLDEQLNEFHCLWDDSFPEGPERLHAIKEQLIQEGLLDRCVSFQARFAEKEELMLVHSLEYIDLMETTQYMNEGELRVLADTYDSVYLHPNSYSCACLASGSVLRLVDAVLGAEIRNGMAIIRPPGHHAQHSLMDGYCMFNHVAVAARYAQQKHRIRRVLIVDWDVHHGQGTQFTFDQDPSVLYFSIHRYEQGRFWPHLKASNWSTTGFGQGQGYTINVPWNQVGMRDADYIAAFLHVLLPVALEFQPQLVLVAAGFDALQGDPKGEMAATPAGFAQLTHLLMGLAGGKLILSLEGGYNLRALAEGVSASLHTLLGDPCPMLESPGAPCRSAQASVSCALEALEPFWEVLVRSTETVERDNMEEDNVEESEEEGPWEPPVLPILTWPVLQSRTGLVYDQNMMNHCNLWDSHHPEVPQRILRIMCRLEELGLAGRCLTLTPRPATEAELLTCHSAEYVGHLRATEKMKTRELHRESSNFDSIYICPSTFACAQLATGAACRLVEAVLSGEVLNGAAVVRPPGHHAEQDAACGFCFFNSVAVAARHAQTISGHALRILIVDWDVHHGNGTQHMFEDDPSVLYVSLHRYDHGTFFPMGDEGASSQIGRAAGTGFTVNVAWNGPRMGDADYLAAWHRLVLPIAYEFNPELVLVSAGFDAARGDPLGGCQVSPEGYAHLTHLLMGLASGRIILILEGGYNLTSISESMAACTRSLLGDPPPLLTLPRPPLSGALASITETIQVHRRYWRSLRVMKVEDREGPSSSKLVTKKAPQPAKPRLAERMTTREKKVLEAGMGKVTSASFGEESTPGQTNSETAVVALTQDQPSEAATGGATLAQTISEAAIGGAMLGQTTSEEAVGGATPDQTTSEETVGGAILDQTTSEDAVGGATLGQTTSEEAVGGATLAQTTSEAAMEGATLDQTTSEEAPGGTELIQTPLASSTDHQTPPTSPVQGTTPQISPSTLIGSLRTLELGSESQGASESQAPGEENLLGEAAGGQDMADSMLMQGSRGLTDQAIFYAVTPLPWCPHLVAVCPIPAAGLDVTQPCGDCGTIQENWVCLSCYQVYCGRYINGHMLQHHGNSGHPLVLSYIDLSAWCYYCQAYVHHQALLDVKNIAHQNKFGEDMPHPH
Put plainly: Inhibition of full length human HDAC6 using FAM-labeled acetylated peptide as substrate by electrophoretic mobility shift assay. Background: A gel shift assay detects complexes by their altered migration in electrophoresis.

A further test has as its target Histone deacetylase 3 (Homo sapiens, UniProt O15379). The test can be described thus: Inhibition of full length human HDAC3 using FAM-labeled acetylated peptide as substrate by electrophoretic mobility shift assay. A digest of the protocol: as §1

Histone deacetylase 3, sequence (O15379 whole entry): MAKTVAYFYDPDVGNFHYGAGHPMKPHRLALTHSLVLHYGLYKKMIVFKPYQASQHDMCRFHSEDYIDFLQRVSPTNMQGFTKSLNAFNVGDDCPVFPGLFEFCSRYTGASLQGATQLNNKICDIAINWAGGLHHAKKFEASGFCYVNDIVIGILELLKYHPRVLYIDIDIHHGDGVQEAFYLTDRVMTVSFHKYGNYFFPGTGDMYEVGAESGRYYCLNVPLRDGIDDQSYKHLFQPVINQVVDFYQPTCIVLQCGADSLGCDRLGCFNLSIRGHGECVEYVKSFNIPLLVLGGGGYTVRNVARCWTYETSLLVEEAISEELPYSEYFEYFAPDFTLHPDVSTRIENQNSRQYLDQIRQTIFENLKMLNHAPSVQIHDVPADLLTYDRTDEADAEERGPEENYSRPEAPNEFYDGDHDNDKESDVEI

As to `O=C(NO)c1ccc(CN(Cc2ccncc2)S(=O)(=O)c2cc(F)c(F)c(F)c2F)cc1`, the IC50 – broadly, the concentration that inhibits the measured activity by half – on Histone deacetylase 8 is 581 nM; at Histone deacetylase 11, 472 nM; in test [1], 11 nM; on Histone deacetylase 3 it was more than 1000 nM.

Regarding `O=C(NO)c1ccc(CN(Cc2cccc(F)c2)S(=O)(=O)c2cc(F)c(F)c(F)c2F)cc1`, the IC50 was 412 nM on Histone deacetylase 8, 235 nM on Histone deacetylase 11, 14 nM in test [1] and more than 1000 nM at Histone deacetylase 3.

With `O=C(NO)c1ccc(CN(Cc2ccccn2)S(=O)(=O)c2cc(F)c(F)c(F)c2F)cc1`, the IC50 came out at 332 nM on Histone deacetylase 8, 941 nM on Histone deacetylase 11, 6 nM in test [1] and 896 nM on Histone deacetylase 3.

On to `O=C(NO)c1ccc(CN(Cc2ccc(C(F)(F)F)cc2)S(=O)(=O)c2c(F)c(F)c(F)c(F)c2F)cc1`, for which the IC50 on Histone deacetylase 8 was more than 1000 nM; at Histone deacetylase 11, more than 1000 nM; in test [1] it was 45 nM; on Histone deacetylase 3, more than 1000 nM.

`O=C(NO)c1ccc(CN(Cc2ccncc2)S(=O)(=O)c2c(F)c(F)c(F)c(F)c2F)cc1`: the IC50 was more than 1000 nM at Histone deacetylase 8, more than 1000 nM at Histone deacetylase 11, 14 nM in test [1] and more than 1000 nM on Histone deacetylase 3.

On to `O=C(CCCCCCC(=O)N/N=C/c1ccc(N(c2ccccc2)c2ccccc2)cc1)NO`, for which the IC50 in test [1] is 400 nM.

On to `CC(C)(C)c1ccc(CN(Cc2ccc(C(=O)NO)cc2)S(=O)(=O)c2c(F)c(F)c(F)c(F)c2F)cc1`, for which the concentration for half-maximal inhibition (IC50) at Histone deacetylase 8 was 68 nM; at Histone deacetylase 11, 88 nM; in test [1], 42 nM; at Histone deacetylase 3, more than 1000 nM.

Consider `O=C(NO)c1ccc(CN(Cc2ccccc2)S(=O)(=O)c2cc(F)c(F)c(F)c2F)cc1`, for which the IC50 at Histone deacetylase 8 stood at 155 nM; at Histone deacetylase 11 it was 115 nM; in test [1] it was 5 nM; at Histone deacetylase 3, 697 nM.

With `Cc1ccc(CN(Cc2ccc(C(=O)NO)cc2)S(=O)(=O)c2c(F)c(F)c(F)c(F)c2F)cc1`, the IC50 is 101 nM at Histone deacetylase 8, 73 nM at Histone deacetylase 11, 6 nM in test [1] and more than 1000 nM at Histone deacetylase 3.

As to `O=C(NO)c1ccc(CN(Cc2ccc(F)cc2)S(=O)(=O)c2cc(F)c(F)c(F)c2F)cc1`, the IC50 is 860 nM on Histone deacetylase 8, more than 1000 nM on Histone deacetylase 11, 21 nM in test [1] and more than 1000 nM on Histone deacetylase 3.

For `CN(C)c1ccc(CN(Cc2ccc(C(=O)NO)cc2)S(=O)(=O)c2c(F)c(F)c(F)c(F)c2F)cc1`, the IC50 at Histone deacetylase 8 was more than 1000 nM; on Histone deacetylase 11 it was more than 1000 nM; in test [1], 29 nM; on Histone deacetylase 3 it was more than 1000 nM.

Regarding `O=C(NO)c1ccc(CNS(=O)(=O)c2c(F)c(F)c(F)c(F)c2F)cc1`, the 50% inhibitory concentration (IC50) on Histone deacetylase 8, at Histone deacetylase 11 and on Histone deacetylase 3 was more than 1000 nM each time.

For the compound `O=C(NO)c1ccc(CN(Cc2ccccc2)S(=O)(=O)c2c(F)c(F)c(F)c(F)c2F)cc1`, the IC50 was 150 nM on Histone deacetylase 8, 122 nM on Histone deacetylase 11, 9 nM in test [1] and more than 1000 nM on Histone deacetylase 3.

For the compound `O=C(NO)c1ccc(CN(Cc2ccc(F)cc2)S(=O)(=O)c2c(F)c(F)c(F)c(F)c2F)cc1`, the IC50 at Histone deacetylase 8 was 367 nM; on Histone deacetylase 11, 787 nM; in test [1] it was 13 nM; at Histone deacetylase 3, more than 1000 nM.

Take `O=C(NO)c1ccc(CN(Cc2ccccc2F)S(=O)(=O)c2cc(F)c(F)c(F)c2F)cc1`: the IC50 on Histone deacetylase 8 is 241 nM; at Histone deacetylase 11 it was 263 nM; in test [1], 10 nM; at Histone deacetylase 3, more than 1000 nM.

These data come from ChEMBL document CHEMBL5042469, “Unique Molecular Interaction with the Histone Deacetylase 6 Catalytic Tunnel: Crystallographic and Biological Characterization of a Model Chemotype” (J Med Chem, 2021).
